Out of some 85,000 compounds screened, about 940 (1.1%) were called active. The sample holds actives, similar compounds and a random draw of the others, so the mix is not that of the screen.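 How the source made its calls: active means viability at or below 50% in the single dose screen; inactive means viability above 50%.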
Test: antiproliferative effect on LL 47 fibroblasts – human, LL 47 cells, CellTiter-Glo luminescence, primary screen (AID 719);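 further: compound exposure lasted 72 h before the ATP readout; 100% = median luminescence of untreated cell-only wells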
Conditions: LL 47 human lung fibroblast viability, ATP luminescence; at 10 µM; active compounds read low
How it was run: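 Times – overnight cell rest, 72 h compound treatment at 37 °C · Test system – human lung fibroblast line LL 47, low passage · Amount – 1,150 cells in each well · Controls – cell-only wells, no compound · Doses – 0.1% DMSO in all compound wells · Measured by – CellTiter-Glo luminescence · Buffer or medium – IMEM plus 15% FBS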

| Structure (SMILES) | viability |
| --- | --- |
| CCNC(=O)NC(=O)C(C)OC(=O)c1cc(S(=O)(=O)N2CCCCCC2)ccc1OC (configuration not stated) | 94.5% (inactive) |
| Cc1sc2nc(SCC(N)=O)n(C)c(=O)c2c1C | 93.8% (inactive) |
| COc1ccc(-c2nc3ccccc3n2CCC(C)C)cc1OC | 99.3% (inactive) |
| Cc1ccc(N(Cc2ccc(C(=O)Nc3ccccc3C(=O)NCc3ccco3)cc2)S(C)(=O)=O)cc1C | 97% (inactive) |
| Nc1nonc1-c1nc2ccccc2n1Cc1ccc(F)cc1 | 52.3% (inactive) |
| CCN1CCc2c(C#N)c(NCc3ccccc3)nc(NCCO)c2C1 | 86.2% (inactive) |
| Cc1ccc(-c2cc(C(=O)NCC3CCCO3)c3ccccc3n2)o1 (configuration not stated) | 98.3% (inactive) |
| CCOC(=O)N1CCN(C(=O)c2n[nH]c(=O)c3ccccc23)CC1 | 97.5% (inactive) |
| CC(C)Cc1nc(N2CCOCC2)c(C#N)c2c1CCC2 | 90.7% (inactive) |
| CC(=O)Nc1ccc(S(=O)(=O)N2CCN(C(=O)c3ccccc3F)CC2)cc1 | 105% (inactive) |
| CS(=O)(=O)n1nc(-c2ccccc2)nc1NCc1ccco1 | 105% (inactive) |
| Nc1nonc1-c1nc2ccccc2n1CCC(=O)O | 104% (inactive) |
| O=C(Cn1c(=O)sc2ccccc21)Nc1nc2c(s1)CCCC2 | 100% (inactive) |
| COc1ccc(-c2nnco2)cc1OC | 103% (inactive) |
| Cc1ccc(C(=O)NCC2CCCO2)o1 (configuration not stated) | 101% (inactive) |
| O=C(NCCCn1ccnc1)Nc1ccc(Cl)cc1Cl | 102% (inactive) |
| c1ccc(-n2nc3ccccc3n2)cc1 | 100% (inactive) |
| CCOc1cccc(-c2nnc3sc(COc4ccc(OC)cc4)nn23)c1 | 99.8% (inactive) |
| CCOc1ccc(Cn2nnc(C(=O)Nc3ccc(OC)cc3OC)c2N)cc1 | 81.2% (inactive) |
| CCOc1ccc2c(c1)C(c1ccc(C)cc1)=NNC(c1ccc(C)cc1)=N2 | 75.9% (inactive) |
| COc1ccccc1N1CCN(C(=O)CN(Cc2ccc(Cl)cc2)S(C)(=O)=O)CC1 | 98.3% (inactive) |
| CC(C)C(=O)NC(NC(=S)NC1CCS(=O)(=O)C1)C(Cl)(Cl)Cl (configuration not stated) | 104% (inactive) |
| N/C(=N\OC(=O)Nc1ccc(Cl)c(Cl)c1)c1ncc(C(F)(F)F)cc1Cl | 97.2% (inactive) |
| COC(=O)c1cccc(-n2[nH]nnc2=S)c1 | 102% (inactive) |
| C=CCn1c(SCc2c(C)noc2C)nc2sc3c(c2c1=O)CCC(C)C3 (configuration not stated) | 47.2% (active) |

| Structure (SMILES) | viability |
| --- | --- |
| CC(c1ccco1)N(C(=O)Nc1ccccc1)C1CCCCC1 (configuration not stated) | 97.3% (inactive) |
| COc1ccc(-c2cc(C(F)(F)F)nc(S(C)(=O)=O)n2)cc1OC | 2.93% (active) |
| O=C(c1cccc(C(=O)N2CCN(c3ccc(F)cc3)CC2)c1)N1CCN(c2ccc(F)cc2)CC1 | 97.2% (inactive) |
| COc1ccc(-c2nnc(SCc3cccnc3)o2)cc1 | 105% (inactive) |
| Cc1cccc(N2CCN(C(=O)c3cnn4c(C(F)F)cc(-c5ccccc5)nc34)CC2)c1C | 87.9% (inactive) |
| CCOC(=O)N1CCN(C(=O)c2nn(-c3ccc(C)cc3)c(=O)c3c2c2ccccc2n3C)CC1 | 19.7% (active) |
| CC(=O)CCS(=O)(=O)c1ccc(C)c(C)c1 | 32.5% (active) |
| COCCCn1c(SCC(=O)Nc2ccccc2)nnc1-c1ccncc1 | 108% (inactive) |
| CCc1ccc(NC(=O)CN2C(=O)CSC2=O)cc1 | 100% (inactive) |
| COC(=O)c1ccccc1NC(=O)Cc1ccccc1OC | 102% (inactive) |
| CCOC(=O)N1CCN(S(=O)(=O)c2ccc(C(=O)Nc3ccc(F)cc3F)cc2)CC1 | 47.5% (active) |
| C/C(=N\NC(=O)c1ccc(C)cc1)C1C(=O)c2ccccc2C1=O | 103% (inactive) |
| COc1cccc(NC(=O)Cc2ccc(C)cc2)c1 | 91.5% (inactive) |
| O=C(Cn1cnc2c(nnn2Cc2ccc(F)cc2)c1=O)NCc1ccc2c(c1)OCO2 | 93.2% (inactive) |
| Cc1ccc(NC(=O)N2CCC(c3nc4c(nnn4Cc4c(F)cccc4Cl)c(=O)[nH]3)CC2)cc1 | 95% (inactive) |
| O=C(/C=C/c1ccc(Cl)cc1Cl)c1cccnc1 | 79% (inactive) |
| CCOC(=O)c1c(N=CN(C)C)c(C#N)c2n1CCCC2 | 98.2% (inactive) |
| CN(C)CCNC(CC(=O)Nc1ccc(Cl)c(Cl)c1)C(=O)O (configuration not stated) | 102% (inactive) |
| CCOc1ccc(Nc2oc(Cc3ccccc3)nc2C#N)cc1 | 99.8% (inactive) |
| CCOc1ccc(S(=O)(=O)Nc2ccc(S(=O)(=O)Nc3cc(OC)ccc3OC)cc2)cc1 | 105% (inactive) |
| COc1ccc(-c2cc(C(F)(F)F)nc(NCc3cccnc3)n2)cc1 | 87.3% (inactive) |
| Cc1cc(C)c2c(n1)nn1c(-n3ccnc3)cc(C)nc21 | 101% (inactive) |
| Cc1ccc(S(=O)(=O)NCCN2CCOCC2)cc1C | 108% (inactive) |
| Cc1ccc(-n2c(SCC(=O)Nc3ccc4c(c3)OCO4)nnc2-c2ccoc2C)cc1 | 99% (inactive) |
| c1ccc2c(c1)C(=NC1CCCCC1)NC2=NC1CCCCC1 | 40.6% (active) |

| Structure (SMILES) | viability |
| --- | --- |
| Fc1ccccc1/C=C1\CCCC2=C1Nc1ncnn1C2c1ccccc1F (configuration not stated) | 3.89% (active) |
| COC(=O)c1sc(NC(=O)c2ccc(OC)cc2OC)nc1C | 91.9% (inactive) |
| O=C(CN1CCCCCC1)N1c2ccccc2Sc2ccc(C(F)(F)F)cc21 | 96% (inactive) |
| O=C1C=C(c2ccc(Cl)cc2)C(=O)N1Nc1ccccc1 | 49.3% (active) |
| COC(=O)Nc1nc2ccc(Sc3ccccc3)cc2[nH]1 | 47.2% (active) |
| Nc1c(C(=O)NCc2ccccc2)nnn1Cc1cccc(Cl)c1 | 44.6% (active) |
| COc1cccc2sc(Nc3nc(C)c(C(C)=O)s3)nc12 | 26.9% (active) |
| COc1ccc(CN(CC(=O)NC2CCCC2)C(=O)CCC(=O)Nc2cc(C)on2)cc1 | 101% (inactive) |
| O=C(NCCN1CCN(Cc2ccccc2)CC1)c1cc2c(=O)[nH]c3ccccc3c2s1 | 42.8% (active) |
| Fc1ccc(-n2c(Cc3ccccc3)nnc2SCc2nc(-c3ccc(Cl)cc3)no2)cc1 | 111% (inactive) |
| CC(=O)NC1=NN(C(C)=O)C(C)(c2ccc(Cl)s2)S1 (configuration not stated) | 67.1% (inactive) |
| COc1cccc2cc(C(=O)N3CCN(C(=O)c4ccccc4)CC3)c(=O)oc12 | 92.4% (inactive) |
| CCOc1cc(NC(=O)c2ccco2)c(OCC)cc1NC(=O)COc1ccccc1 | 99.7% (inactive) |
| CCCc1[nH]nc2c1C(c1ccc(OC(=O)c3ccco3)cc1)C(C#N)=C(N)O2 (configuration not stated) | 95.1% (inactive) |
| CC(C)(C)NC(=O)Cn1c(SCC(=O)Nc2nccs2)nc2ccccc21 | 93.8% (inactive) |
| Cc1nc(NC(=O)C2CCCCC2)sc1C | 108% (inactive) |
| COc1ccc(Nc2ncc(C(=O)N3CCN(c4ccccc4OC)CC3)c3ccccc23)cc1 | 100% (inactive) |
| Cc1ccc(-n2c(SCC(=O)Nc3ccc4c(c3)OCO4)nnc2-c2ccccn2)cc1 | 42.1% (active) |
| O=C1Nc2ccccc2C12Nc1ccccc1S2 (configuration not stated) | 92.1% (inactive) |
| CCCn1c(C(Cc2ccccc2)NC(=O)COC)nc2ccccc21 (configuration not stated) | 93.2% (inactive) |
| CN1CCN(CCCNC(=O)c2cc3c(=O)oc4ccccc4c3s2)CC1 | 105% (inactive) |
| CCN(CC)C(=O)CSc1nnc(-c2cccc(OC)c2)o1 | 101% (inactive) |
| Cc1nc(Nc2ccc3c(c2)OCCO3)c2nnn(Cc3ccccc3Cl)c2n1 | 98.4% (inactive) |
| COc1ccc(C(=O)Nc2ccc(F)cc2F)cc1 | 99.5% (inactive) |
| Cc1ccc(OCC(=O)N/N=C\c2ccco2)c(C)c1 | 108% (inactive) |

| Structure (SMILES) | viability |
| --- | --- |
| Cc1nc(SCC(=O)Nc2cc(C)on2)c2c(C)c(C)sc2n1 | 99.4% (inactive) |
| Cc1cc(C(=O)OC(C)C(=O)Nc2cccc(S(=O)(=O)N3CCOCC3)c2)c(C)o1 (configuration not stated) | 30.6% (active) |
| Cc1cc(C)n(-c2nnc(C)n2NC(=O)c2cccc(Cl)c2)n1 | 94.7% (inactive) |
| CC(=O)c1sc(NC(=O)c2ccc(C)cc2)nc1C | 105% (inactive) |
| CCCc1[nH]nc2c1C(c1ccc(Br)s1)C(C#N)=C(N)O2 (configuration not stated) | 33.5% (active) |
| O=C(CSc1nc2cccnc2n1Cc1ccccc1)N1CCc2ccccc21 | 104% (inactive) |
| O=C(c1cc2sccc2n1Cc1ccc(F)cc1)N1CCc2ccccc21 | 95.6% (inactive) |
| Cc1cccc(OCCCC(=O)Nc2ccc(S(=O)(=O)N3CCCC3)cc2)c1 | 98.6% (inactive) |
| COc1ccc(Nc2oc(-c3ccccc3Cl)nc2C#N)cc1 | 23.1% (active) |
| Cc1cc(O)cc(O)c1C(=O)Cc1cnn(-c2ccccc2)c1 | 98.6% (inactive) |
| O=C(Cc1cccc2ccccc12)Nc1ccc2oc(-c3ccccc3)nc2c1 | 99% (inactive) |
| COc1ccc(C)c(Cn2c(-c3nonc3N)nc3ccccc32)c1 | 42.2% (active) |
| O=C(CSc1nnc(-c2ccccn2)n1-c1ccccc1)Nc1ccc2c(c1)OCO2 | 89.6% (inactive) |
| O=C(Nc1ccccc1-c1nnn(CC(=O)N2CCCc3ccccc32)n1)c1cccc(Cl)c1 | 52.5% (inactive) |
| COc1ccccc1N1CCN(Cc2nnnn2CCc2ccccc2)CC1 | 101% (inactive) |
| Cc1ccoc1C(=O)Nc1cccc(Oc2ccccc2)c1 | 103% (inactive) |
| CCNc1nc(NC(C)C)nc(OCCOC(=O)c2ccccc2)n1 | 108% (inactive) |
| CC[C@]1(O)CC2CN(CCc3c([nH]c4ccccc34)[C@@](C(=O)OC)(c3cc4c(cc3OC)N(C=O)[C@H]3[C@@](O)(C(=O)OC)[C@H](OC(C)=O)[C@]5(CC)C=CCN6CC[C@]43[C@@H]65)C2)C1 (some centres not stated) | 44.6% (active) |
| OC(CN=c1sc2ccccc2n1CC(O)COc1ccccc1)COc1ccccc1 (configuration not stated) | 86% (inactive) |
| Cc1nc(NC(=O)CN(C)S(=O)(=O)c2ccc(Cl)cc2)sc1C | 98.6% (inactive) |
| Cn1c(C(=O)NCCN2CCc3ccccc3C2)cc2c(=O)[nH]c3ccccc3c21 | 93.3% (inactive) |
| N=c1c2c(-c3ccccc3)c(-c3ccccc3)n(Cc3ccccc3)c2ncn1CCCO | 39% (active) |

Reference: PubChem BioAssay AID719 (SRMLSC, 2007)
